# Most compounds without a hit are left out; they make up all but 2.7% or so of the library.
# V1aR counter: agonists of human V1a receptor, primary screen, counter-screen for OXTR agonist project, fluorescence, CHO-V1R cells; activation, % at 3 µM; hit rate 0.25% among 320,000; Vasopressin V1a receptor (Homo sapiens), P37288; Fluo-8 calcium fluorescence, agonist mode; 0% DMSO, 100% 3 nM vasopressin;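 active = activation above the mean activation of all tested compounds plus 3 SD, per screening run, cut at about 20% in these data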;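 note: signal is peak over basal fluorescence ratio across a 100 second FLIPR read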
# OX1R antag-1: OX1R (HCRTR1) antagonists, primary screen, fluorescence, CHO/OX1R cells, Fluo-8 calcium, orexin A; Fluo-8 calcium fluorescence; Orexin/Hypocretin receptor type 1 (Homo sapiens), O43613; hit rate 0.43% among 330,000; inhibition, % at 5 µM;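 active = inhibition above its plate's threshold, mean inhibition of all tested compounds on the plate plus 3 SD, cut at about 37% in these data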;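 note: 0% = orexin A challenge wells and 100% = SB-334867-A antagonist wells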
# Target sequence (O43613 whole entry, looked up): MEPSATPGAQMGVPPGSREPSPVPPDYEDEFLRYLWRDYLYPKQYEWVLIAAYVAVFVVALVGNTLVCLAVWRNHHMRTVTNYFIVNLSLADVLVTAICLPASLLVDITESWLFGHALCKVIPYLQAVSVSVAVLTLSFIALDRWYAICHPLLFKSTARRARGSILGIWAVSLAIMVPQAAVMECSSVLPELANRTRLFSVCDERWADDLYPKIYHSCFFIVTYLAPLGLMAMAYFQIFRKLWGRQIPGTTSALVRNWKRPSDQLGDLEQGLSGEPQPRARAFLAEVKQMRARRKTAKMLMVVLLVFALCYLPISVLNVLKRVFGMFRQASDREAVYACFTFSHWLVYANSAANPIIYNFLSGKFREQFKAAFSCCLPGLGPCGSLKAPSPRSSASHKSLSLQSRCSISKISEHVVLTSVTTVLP
# OX1R antag-2: antagonists of human orexin 1 receptor (OX1R); hit rate 1.8% among 330,000; inhibition, % at 6.6 µM; AID 485270, 2010; OX1R-expressing cells, FRET antagonist read-out; Orexin/Hypocretin receptor type 1 (Homo sapiens), O43613; in the data active = inhibition mostly above about 38%, no sharp cut-off; inactive = mostly below about 40%;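 note: 0% = agonist challenge alone and 100% = reference antagonist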
# CHO parental Ca: ATP-evoked calcium signal inhibitors, parental CHO, primary screen, counter-screen for OX1R antagonist project, cell-based, fluorescence, Fluo-8 calcium dye | hit rate 0.63% among 330,000 | parental CHO-K1, ATP-induced calcium, Fluo-8 fluorescence | inhibition, % at 5.6 µM;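 active = inhibition above that plate's mean sample inhibition plus 3 SD, cut at about 26% in these data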;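 note: 0% = ATP-challenged DMSO wells and 100% = DMSO wells without ATP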
#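 Material: Parental CHO cells | Reagent: ATP | Compound dosing: Single nominal dose of 5.6 µM per compound | Detection: Intracellular calcium via Fluo-8 no-wash fluorescent dye | Read-out: % inhibition of ATP-induced calcium mobilization | Benchmarks: Low control ATP plus DMSO, high control DMSO only | Replicates: Singlicate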
# OXTR potentiate: human OXTR potentiators, primary screen, fluorescence, CHO-OTR cells, Fluo-8 calcium | Oxytocin receptor (Homo sapiens), P30559 | Fluo-8 calcium fluorescence, potentiator mode; 0% = oxytocin EC15, 100% = EC100 | activation, % at 3 µM | hit rate 0.061% among 320,000 | AID 2445, 2010;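 active = activation above that plate's cutoff, the mean activation of tested compounds plus 3 SD, cut at about 6.6% in these data, passing the limit was not always enough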;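 note: 100% uses oxytocin at 75 nM as the full agonist control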
#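 test system = CHO-OTR cells, human receptor | compound = single-point 3.0 µM | schedule = 6 min compound pre-incubation at room temperature, 100 s kinetic read | signal = Fluo-8 no-wash calcium dye fluorescence, excitation 470-495 nm, emission 515-575 nm | repeats = single well per compound, singlicate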
# OXTR ag: human OXTR agonists, primary screen, fluorescence, CHO-OTR cells, Fluo-8 calcium; Fluo-8 calcium fluorescence; normalized: DMSO 0%, oxytocin 100%; AID 2435, 2010; hit rate 0.32% among 320,000; activation, % at 3 µM;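 active = activation above the mean of all tested compounds plus 3 SD, cutoff set per screening run, cut at about 20% in these data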;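 note: peak over basal fluorescence ratio from a 100 s FLIPR kinetic read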
# OX1R HTRF conf: OX1R (HCRTR1) antagonists, confirmation, cell-based, HTRF. OX1R-expressing cells, HTRF antagonist assay. shares compounds with OX1R antag-2. inhibition, % at 6.6 µM. hit rate 49% among 1,800; in the data active = inhibition above about 55%;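 note: CHO cells expressing OX1R stimulated with orexin A at about EC80; 0% = agonist challenge alone and 100% = reference antagonist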
# CHO-K1 HTRF cnt: signal inhibition in parental CHO-K1 cells, counter-screen for OX1R antagonist project, cell-based, HTRF | shares compounds with OX1R antag-2 | HTRF counterscreen | inhibition, % at 6.6 µM | hit rate 48% among 1,800 | AID 493232, 2011; in the data active = inhibition above about 17%;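 note: 0% = agonist challenge with vehicle and 100% = vehicle alone without agonist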
# * hit, by the source's call; . = not tested or not shown.
SMILES,V1aR counter,OX1R antag-1,OX1R antag-2,CHO parental Ca,OXTR potentiate,OXTR ag,OX1R HTRF conf,CHO-K1 HTRF cnt
CC(=O)N(/N=C1\Sc2ccccc2C1=O)c1ccccc1C,2,-13,105*,-38,-4,-1,38,12
OCCCN=c1cc(-c2ccccc2)oc2ccc(Cl)cc12,-1,-24,96*,-18,-6,-1,36,61*
O=C1NCCN1c1ncc([N+](=O)[O-])s1,1,-2,82*,6,-3,0,63*,88*
COC(=O)c1cc(S(=O)(=O)N2CCOCC2)c(Cl)cc1N1CCOCC1,0,-8,5,0,-7,1,.,.
O=C(N/N=C/c1cc([N+](=O)[O-])ccc1N1CCNCC1)c1ccc([N+](=O)[O-])cc1,0,-8,78*,-12,-17,0,52,69*
COc1ccc(N2C(=O)c3cccc4cc(Br)cc(c34)C2=O)cc1,1,-5,14,-10,0,1,.,.
NS(=O)(=O)c1ccc(Nc2ccc([N+](=O)[O-])c3nonc23)cc1,7,-2,132*,4,-2,3,50,63*
CCOCCCNc1nc2nc3ccc(C)cn3c(=O)c2cc1C(=O)NCC1CCCO1 (stereo unspecified),-1,-9,112*,11,4,1,44,78*
N#CCCN(C(=O)COC(=O)CCc1nc2ccccc2c(=O)[nH]1)c1ccc(F)cc1,-1,-18,-2,-12,0,0,.,.
Cc1cccc(NC(=O)CC2CCC2)c1,0,-16,9,-11,-2,-1,.,.
O=[N+]([O-])c1ccc(/C=N/n2cn[nH]c2=S)cc1,0,-11,109*,-2,-3,0,60*,74*
COC(=O)c1cc(C)nc2c1C(=O)C(=O)C=C2N1CCOCC1,0,-12,99*,-8,-14,2,79*,114*
O=c1[nH]c2ccc(Cl)cc2c(-c2ccccc2)c1[N+](=O)[O-],-1,16,81*,-15,2,-1,75*,6
CCOC(=O)N1CCN(C(=O)CS(=O)Cc2nc(-c3ccc(OC)c(OC)c3)oc2C)CC1 (stereo unspecified),0,-10,10,-17,0,-1,.,.
COC(=O)c1cc2ccccn2c2c(C(=O)OC)c(C(=O)OC)cc1-2,-1,-15,94*,-14,-5,-1,39,25*
Cc1ccccc1NS(=O)(=O)c1cc(C(=O)N2CCCC2)ccc1C,6,-15,3,2,-16,-1,.,.
CCCCCOc1ccc(/C=C/c2c([N+](=O)[O-])c(=O)n(C)c(=O)n2C)cc1,1,-21,-6,-12,-19,0,.,.
CC(C)(C)CNc1cc(N2CCOCC2)ccc1[N+](=O)[O-],-1,-8,19,-13,-4,-3,.,.
O=C(Nc1cccc(-c2nc3ncccc3o2)c1)c1cc2ccccc2o1,-1,1,105*,-35,-10,-2,92*,19*

# Screening data from PubChem.
